# Experiments:
# Human alphaherpesvirus 1 [1] = assay: Antiviral activity against HSV1 in african green monkey Vero cells assessed as log reduction of virus titer at 1.4 ug/ml; assay type: functional
# In short: (§1)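 Vero (ATCC CCL81) monolayers, confluent and 1 day old, in microtiter plates. Compound was diluted from DMSO stock into MEM and added just before infection with HSV-1 strain H 29 S at 100 TCID50/well. Each drug was tested in sextuplicate at 37° for 72 h. Wells were freeze-thawed 3 times, pooled and clarified, then titrated by limit dilution (CPE, TCID50/ml). Activity is the log10 titer reduction versus untreated controls.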
# Human alphaherpesvirus 1 [2] = assay: Antiviral activity against HSV1 in african green monkey Vero cells assessed as log reduction of virus titer at 32.4 ug/ml; assay type: functional; in short: as §1
# [3] = Cytotoxicity against african green monkey Vero cells; assay type: cell-based; conditions: chlorocebus sabaeus
# In short: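 Uninfected Vero monolayers (ATCC CCL81; MEM with 10% newborn calf serum) in 25 cm2 flasks, 2.10^6 cells, four flasks per dilution, exposed to 0.05–5 mM in maintenance medium, diluted from DMSO stocks with MEM. After 96 h, morphology checked by microscopy; cells trypsinized and counted by trypan blue exclusion against untreated cultures. CC50 = concentration halving cell number.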
# Human alphaherpesvirus 1 [4] = assay: Antiviral activity against HSV1 in african green monkey Vero cells assessed as log reduction of virus titer at 21.6 ug/ml; assay type: functional; in short: as §1
# Human alphaherpesvirus 1 [5] = assay: Antiviral activity against HSV1 in african green monkey Vero cells assessed as log reduction of virus titer at 2.8 ug/ml; assay type: functional; in short: as §1
# Human alphaherpesvirus 1 [6] = assay: Antiviral activity against HSV1 in african green monkey Vero cells assessed as log reduction of virus titer at 40.6 ug/ml; assay type: functional; in short: as §1
# Human alphaherpesvirus 1 [7] = assay: Antiviral activity against HSV1 in african green monkey Vero cells assessed as log reduction of virus titer at 5.4 ug/ml; assay type: functional; in short: as §1
# Human alphaherpesvirus 1 [8] = assay: Antiviral activity against HSV1 in african green monkey Vero cells assessed as log reduction of virus titer at 20.3 ug/ml; assay type: functional; in short: as §1
# Human alphaherpesvirus 1 [9] = assay: Antiviral activity against HSV1 in african green monkey Vero cells assessed as log reduction of virus titer at 30.5 ug/ml; assay type: functional; in short: as §1
# Human alphaherpesvirus 1 [10] = assay: Antiviral activity against HSV1 in african green monkey Vero cells assessed as log reduction of virus titer at 10.8 ug/ml; assay type: functional; in short: as §1
# Human alphaherpesvirus 1 [11] = assay: Antiviral activity against HSV1 in african green monkey Vero cells assessed as log reduction of virus titer at 22.9 ug/ml; assay type: functional; in short: as §1
# Human alphaherpesvirus 1 [12] = assay: Antiviral activity against HSV1 in african green monkey Vero cells assessed as log reduction of virus titer at 34.3 ug/ml; assay type: functional; in short: as §1
# Human alphaherpesvirus 1 [13] = assay: Antiviral activity against HSV1 in african green monkey Vero cells assessed as log reduction of virus titer at 45.7 ug/ml; assay type: functional; in short: as §1
# Human alphaherpesvirus 1 [14] = assay: Antiviral activity against HSV1 in african green monkey Vero cells assessed as log reduction of virus titer at 24.1 ug/ml; assay type: functional; in short: as §1
# Human alphaherpesvirus 1 [15] = assay: Antiviral activity against HSV1 in african green monkey Vero cells assessed as log reduction of virus titer at 12 ug/ml; assay type: functional; in short: as §1
# Human alphaherpesvirus 1 [16] = assay: Antiviral activity against HSV1 in african green monkey Vero cells assessed as log reduction of virus titer at 36.2 ug/ml; assay type: functional; in short: as §1
# Human alphaherpesvirus 1 [17] = assay: Antiviral activity against HSV1 in african green monkey Vero cells assessed as log reduction of virus titer at 5.7 ug/ml; assay type: functional; in short: as §1
# Human alphaherpesvirus 1 [18] = assay: Antiviral activity against HSV1 in african green monkey Vero cells assessed as log reduction of virus titer at 10 ug/ml; assay type: functional; in short: as §1
# Human alphaherpesvirus 1 [19] = assay: Antiviral activity against HSV1 in african green monkey Vero cells assessed as log reduction of virus titer at 15 ug/ml; assay type: functional; in short: as §1
# Human alphaherpesvirus 1 [20] = assay: Antiviral activity against HSV1 in african green monkey Vero cells assessed as log reduction of virus titer at 11.4 ug/ml; assay type: functional; in short: as §1
# Human alphaherpesvirus 1 [21] = assay: Antiviral activity against HSV1 in african green monkey Vero cells assessed as log reduction of virus titer at 10.1 ug/ml; assay type: functional; in short: as §1
# Human alphaherpesvirus 1 [22] = assay: Antiviral activity against HSV1 in african green monkey Vero cells assessed as log reduction of virus titer at 5 ug/ml; assay type: functional; in short: as §1
# Human alphaherpesvirus 1 [23] = assay: Antiviral activity against HSV1 in african green monkey Vero cells assessed as log reduction of virus titer at 60.4 ug/ml; assay type: functional; in short: as §1
# Human alphaherpesvirus 1 [24] = assay: Antiviral activity against HSV1 in african green monkey Vero cells assessed as log reduction of virus titer at 72.5 ug/ml; assay type: functional; in short: as §1
# Human alphaherpesvirus 1 [25] = assay: Antiviral activity against HSV1 in african green monkey Vero cells assessed as log reduction of virus titer at 48.3 ug/ml; assay type: functional; in short: as §1
smiles,measurement,setting,value
O=c1cc(-c2ccc(O)cc2)oc2cc(O)cc(O)c12 [APIGENIN],Activity,Human alphaherpesvirus 1 [1],0.25
same,Activity,Human alphaherpesvirus 1 [2],1.5
same,CC50,[3],54 µg/mL
same,Activity,Human alphaherpesvirus 1 [4],1
same,Activity,Human alphaherpesvirus 1 [5],0.4
O=c1cc(-c2ccccc2)oc2cc(O)cc(O)c12 [CHRYSIN],Activity,Human alphaherpesvirus 1 [6],1.1
same,Activity,Human alphaherpesvirus 1 [7],0.25
same,Activity,Human alphaherpesvirus 1 [8],0.5
same,CC50,[3],76.2 µg/mL
same,Activity,Human alphaherpesvirus 1 [9],0.8
same,Activity,Human alphaherpesvirus 1 [10],0.5
O=c1c(O)c(-c2ccccc2)oc2cc(O)cc(O)c12 [GALANGIN],CC50,[3],43.2 µg/mL
same,Activity,Human alphaherpesvirus 1 [10],2.3
same,Activity,Human alphaherpesvirus 1 [4],3.5
O=c1c(O)c(-c2ccc(O)cc2)oc2cc(O)cc(O)c12 [KAEMPFEROL],Activity,Human alphaherpesvirus 1 [11],1.5
same,Activity,Human alphaherpesvirus 1 [12],3.1
same,Activity,Human alphaherpesvirus 1 [13],3.5
same,Activity,Human alphaherpesvirus 1 [14],0.75
same,Activity,Human alphaherpesvirus 1 [15],0.1
same,Activity,Human alphaherpesvirus 1 [16],1.25
same,CC50,[3],91.5 µg/mL
O=c1cc(-c2ccc(O)c(O)c2)oc2cc(O)cc(O)c12 [LUTEOLIN],Activity,Human alphaherpesvirus 1 [17],0.9
same,Activity,Human alphaherpesvirus 1 [18],1
same,Activity,Human alphaherpesvirus 1 [19],1.5
same,CC50,[3],22.9 µg/mL
same,Activity,Human alphaherpesvirus 1 [20],2.2
O=c1c(O)c(-c2ccc(O)c(O)c2)oc2cc(O)cc(O)c12 [QUERCETIN],Activity,Human alphaherpesvirus 1 [21],0.3
same,Activity,Human alphaherpesvirus 1 [22],0
same,Activity,Human alphaherpesvirus 1 [23],2
same,Activity,Human alphaherpesvirus 1 [24],2.3
same,Activity,Human alphaherpesvirus 1 [25],1.4
same,CC50,[3],151 µg/mL

# Source: ChEMBL document CHEMBL1150063, “Synergistic effect of flavones and flavonols against herpes simplex virus type 1 in cell culture. Comparison with the antiviral activity of propolis” (J Nat Prod, 1992)
